Source: ChEMBL document CHEMBL1221191, “Inhibitors of Polo-like kinase reveal roles in spindle-pole maintenance” (Nat Chem Biol, 2006)
The source made the active and inactive calls. The rule behind the calls is not given here.

How the values were obtained:
[1] = target: Serine/threonine-protein kinase PLK1 (Homo sapiens, UniProt P53350)
[2] = Antimitotic activity against Drosophila melanogaster S2 cells assessed as bipolar spindles at 10 uM after 24 hrs by immunostaining relative to control; assay type: functional
Outline: (§1)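 Drosophila S2 cells exposed to 10 μM (24 h, fixed) or 25 μM (added at time 0 to cells already in mitosis) of compound, with 0.1% DMSO control. Fixed cells immunostained for α-tubulin, γ-tubulin and DNA. Live cells expressing GFP-tubulin filmed by spinning-disk confocal time-lapse at 25 ± 1 °C to follow spindle behaviour.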

HT-29 = assay: Cytotoxicity against human HT-29 cells assessed as mitotic progression after 72 hrs by MTT assay; assay type: functional, cell-based; conditions: HT-29, 72 h
S2 [3] = assay: Antimitotic activity against Drosophila melanogaster S2 cells assessed as nucleated microtubule at 20 nM in presence of high speed cytoplasmic supernatant; assay type: functional, cell-based
Outline: (§2)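 Centrosomes partially purified from Drosophila embryos, some stripped with 1 M KI. Compound (10 or 20 nM; 0.1% DMSO carrier) incubated 20 min at 25 °C with centrosomes or with high-speed embryonic cytoplasmic supernatant, then microtubule nucleation assayed with rhodamine-labelled tubulin. Staining for γ-tubulin, MPM2 epitope, Asp and centrosomin. MPM2 also checked by western blot of treated supernatant.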

[4] = target: Glycogen synthase kinase-3 alpha (Homo sapiens, UniProt P49840); assay: Inhibition of GSK3alpha
S2 [5] = assay: Antimitotic activity against Drosophila melanogaster S2 cells assessed as nucleated microtubule at 10 nM; assay type: functional, cell-based
Outline: as §2

S2 [6] = assay: Antimitotic activity against Drosophila melanogaster S2 cells assessed as loss of gamma-tubulin at 20 nM by immunostaining; assay type: functional, cell-based
Outline: as §2

S2 [7] = assay: Antimitotic activity against Drosophila melanogaster S2 cells assessed as collapsed spindles at 25 uM; assay type: functional, cell-based
Outline: as §1

HeLa [8] = assay: Antitumor activity against human HeLa cells assessed as change in kinetochore microtubules density at 25 uM after 24 hrs by immunostaining relative to control; assay type: functional, cell-based
Outline: (§3)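 HeLa cells treated 24 h with 10 or 25 μM compound or 0.1% DMSO, then fixed and stained for α-tubulin, γ-tubulin and DNA. Spindle length taken as pole-to-pole distance. Microtubule density judged from the immunostained spindles.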

[9] = Inhibition of P70S6K
A549 = assay: Cytotoxicity against human A549 cells assessed as mitotic progression after 72 hrs by MTT assay; assay type: functional, cell-based; conditions: A549, 72 h
Aurora kinase A = Aurora kinase A (Homo sapiens, UniProt O14965); assay: Inhibition of Aurora A
HeLa [10] = assay: Antitumor activity against human HeLa cells assessed as shortened mitotic spindles at 25 uM after 24 hrs by immunostaining relative to control; assay type: functional, cell-based
Outline: as §3

[11] = Inhibition of CK2
Drosophila melanogaster = assay: Inhibition of […]-mediated Asp protein recruitment in Drosophila melanogaster S2 at 20 nM in presence of high-speed supernatant of syncytial embryo cytoplasam
Outline: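 Centrosomes partially purified from D. melanogaster embryos were salt-stripped with 1 M KI. They were then incubated with rhodamine-labeled tubulin and high-speed embryonic cytoplasmic supernatant. The supernatant was pretreated with compound (20 nM) or 0.1% DMSO for 20 min at 25 °C. Preparations were immunostained for centrosomin, γ-tubulin, Asp and the MPM2 phosphoepitope, and microtubule nucleation was scored.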

S2 [12] = assay: Antimitotic activity against Drosophila melanogaster S2 cells expressing GFP-tubulin assessed as abnormal spindles at 25 uM; assay type: functional, cell-based
Outline: as §1

S2 [13] = assay: Inhibition of Plk1 in Drosophila melanogaster S2 cells at 20 nM; assay type: cell-based
[14] = Inhibition of CamK2
[15] = target: RAC-alpha serine/threonine-protein kinase (Homo sapiens, UniProt P31749); assay: Inhibition of Akt
[16] = target: Aurora kinase B (Drosophila melanogaster) (UniProt Q9VKN7); assay: Inhibition of Aurora B kinase in Drosophila melanogaster assessed as histone H3 phosphorylation at Ser10
HeLa [17] = assay: Antitumor activity against human HeLa cells assessed as shortened mitotic spindles at 10 uM after 24 hrs by immunostaining relative to control; assay type: functional, cell-based
Outline: as §3

[18] = target: Cyclin-dependent kinase 2/cyclin A (Homo sapiens, UniProt P24941); assay: Inhibition of CDK2/Cyclin A; assay type: protein-complex assay
[19] = Inhibition of MAPK/ERK
[20] = target: Protein kinase C alpha type (Homo sapiens, UniProt P17252); assay: Inhibition of PKCalpha
[21] = target: Cyclin-dependent kinase 1/cyclin B1 (Homo sapiens, UniProt P06493); assay: Inhibition of CDK1/Cyclin B; assay type: protein-complex assay
S2 [22] = assay: Antimitotic activity against Drosophila melanogaster S2 cells assessed as nucleated microtubule at 20 nM; assay type: functional, cell-based
Outline: as §2

S2 [23] = assay: Antimitotic activity against Drosophila melanogaster S2 cells cytosolic extract assessed as loss of MPM2 epitope; assay type: functional, cell-based
Outline: as §2

HeLa [24] = assay: Cytotoxicity against human HeLa cells assessed as mitotic progression after 72 hrs by MTT assay; assay type: functional, cell-based
[25] = target: Mitogen-activated protein kinase 11 (Homo sapiens, UniProt Q15759); assay: Inhibition of SAPK2
[26] = target: Cyclin-dependent kinase 4/cyclin D1 (Homo sapiens, UniProt P11802); assay: Inhibition of CDK4/Cyclin D1; assay type: protein-complex assay
[27] = target: Tyrosine-protein kinase ABL1 (Homo sapiens, UniProt P00519); assay: Inhibition of Abl
S2 [28] = assay: Inhibition of […]-mediated gamma-TuRc recruitment in Drosophila melanogaster S2 cells at 20 nM in presence of high-speed supernatant of syncytial embryo cytoplasam; assay type: cell-based
Outline: as §2

CDK9/cyclin T1 = CDK9/cyclin T1 (Homo sapiens, UniProt P50750); assay: Inhibition of CDK9/Cyclin T; assay type: protein-complex assay
[29] = target: Cyclin-dependent kinase 7/ cyclin H (Homo sapiens, UniProt P50613); assay: Inhibition of CDK7/Cyclin H; assay type: protein-complex assay
S2 [30] = assay: Antimitotic activity against Drosophila melanogaster S2 cells assessed as loss of MPM2 epitope from centrosome at 20 nM by immunostaining; assay type: functional, cell-based
Outline: as §2

[31] = Inhibition of PKA
[32] = target: Cyclin-dependent kinase 2/cyclin E1 (Homo sapiens, UniProt P24941); assay: Inhibition of CDK2/Cyclin E; assay type: protein-complex assay
[33] = target: MAP kinase-activated protein kinase 2 (Homo sapiens) (UniProt P49137); assay: Residual activity of MAPKAP-K2 at 100 uM relative to control
[34] = target: Inhibitor of nuclear factor kappa-B kinase subunit alpha (Homo sapiens) (UniProt O15111); assay: Residual activity of IKKalpha at 100 uM relative to control
[35] = target: Fibroblast growth factor receptor 3 (Homo sapiens) (UniProt P22607); assay: Residual activity of FGFR3 at 100 uM relative to control
[36] = target: Cyclin-dependent kinase 2/cyclin E1 (Homo sapiens) (UniProt P24864+P24941); assay: Residual activity of CDK2/E at 100 uM relative to control
[37] = target: RAF proto-oncogene serine/threonine-protein kinase (Homo sapiens) (UniProt P04049); assay: Residual activity of c-RAF at 100 uM relative to control
[38] = target: Serine/threonine-protein kinase Chk2 (Homo sapiens) (UniProt O96017); assay: Residual activity of Chk2 at 100 uM relative to control
[39] = Residual activity of SAPK2b at 100 uM relative to control
[40] = target: Tyrosine-protein kinase Yes (Homo sapiens) (UniProt P07947); assay: Residual activity of Yes at 100 uM relative to control
[41] = target: Dual specificity mitogen-activated protein kinase kinase 6 (Homo sapiens) (UniProt P52564); assay: Residual activity of MKK6 at 100 uM relative to control
[42] = target: Protein kinase C gamma type (Homo sapiens) (UniProt P05129); assay: Residual activity of PKCgamma at 100 uM relative to control
[43] = target: Serine/threonine-protein kinase Chk1 (Homo sapiens) (UniProt O14757); assay: Residual activity of Chk1 at 100 uM relative to control
[44] = target: Protein kinase C beta type (Homo sapiens) (UniProt P05771); assay: Residual activity of PKCbeta2 at 100 uM relative to control
[45] = target: Insulin receptor (Homo sapiens) (UniProt P06213); assay: Residual activity of IR at 100 uM relative to control
[46] = target: Insulin-like growth factor 1 receptor (Homo sapiens) (UniProt P08069); assay: Residual activity of IGF-1R at 100 uM relative to control
[47] = target: Dual specificity mitogen-activated protein kinase kinase 1 (Homo sapiens) (UniProt Q02750); assay: Residual activity of MEK1 at 100 uM relative to control
[48] = target: Mitogen-activated protein kinase 12 (Homo sapiens) (UniProt P53778); assay: Residual activity of SAPK3 at 100 uM relative to control
[49] = target: Ribosomal protein S6 kinase alpha-5 (Homo sapiens) (UniProt O75582); assay: Residual activity of MSK1 at 100 uM relative to control
[50] = target: Platelet-derived growth factor receptor alpha (Homo sapiens) (UniProt P16234); assay: Residual activity of PDGFRalpha at 100 uM relative to control
[51] = target: Mitogen-activated protein kinase 9 (Homo sapiens) (UniProt P45984); assay: Residual activity of JNK2alpha2 at 100 uM relative to control
[52] = target: Tyrosine-protein kinase CSK (Homo sapiens) (UniProt P41240); assay: Inhibition of CSK at 100 uM
[53] = target: Tyrosine-protein kinase CSK (Homo sapiens) (UniProt P41240); assay: Inhibition of CSK at 100 uM relative to control; values are per cent of control
[54] = target: Ribosomal protein S6 kinase alpha-3 (Homo sapiens) (UniProt P51812); assay: Residual activity of Rsk2 at 100 uM relative to control

Sequence of Serine/threonine-protein kinase PLK1 (P53350 whole entry): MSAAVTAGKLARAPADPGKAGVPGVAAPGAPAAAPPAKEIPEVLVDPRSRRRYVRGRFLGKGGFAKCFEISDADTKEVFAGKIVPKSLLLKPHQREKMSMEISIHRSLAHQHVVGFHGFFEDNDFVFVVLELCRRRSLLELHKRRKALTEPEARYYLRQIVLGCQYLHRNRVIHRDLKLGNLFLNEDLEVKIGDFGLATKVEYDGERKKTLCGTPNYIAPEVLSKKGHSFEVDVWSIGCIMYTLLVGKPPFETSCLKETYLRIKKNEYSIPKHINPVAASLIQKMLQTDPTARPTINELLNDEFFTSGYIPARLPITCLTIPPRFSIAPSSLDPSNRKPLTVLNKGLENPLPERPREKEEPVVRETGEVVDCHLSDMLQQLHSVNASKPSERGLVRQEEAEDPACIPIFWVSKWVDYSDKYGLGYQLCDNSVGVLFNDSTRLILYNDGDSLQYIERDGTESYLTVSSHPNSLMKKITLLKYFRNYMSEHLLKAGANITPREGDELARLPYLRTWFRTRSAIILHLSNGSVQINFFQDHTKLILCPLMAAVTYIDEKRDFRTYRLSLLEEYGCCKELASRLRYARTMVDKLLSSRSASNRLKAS
Sequence of Glycogen synthase kinase-3 alpha (P49840 whole entry): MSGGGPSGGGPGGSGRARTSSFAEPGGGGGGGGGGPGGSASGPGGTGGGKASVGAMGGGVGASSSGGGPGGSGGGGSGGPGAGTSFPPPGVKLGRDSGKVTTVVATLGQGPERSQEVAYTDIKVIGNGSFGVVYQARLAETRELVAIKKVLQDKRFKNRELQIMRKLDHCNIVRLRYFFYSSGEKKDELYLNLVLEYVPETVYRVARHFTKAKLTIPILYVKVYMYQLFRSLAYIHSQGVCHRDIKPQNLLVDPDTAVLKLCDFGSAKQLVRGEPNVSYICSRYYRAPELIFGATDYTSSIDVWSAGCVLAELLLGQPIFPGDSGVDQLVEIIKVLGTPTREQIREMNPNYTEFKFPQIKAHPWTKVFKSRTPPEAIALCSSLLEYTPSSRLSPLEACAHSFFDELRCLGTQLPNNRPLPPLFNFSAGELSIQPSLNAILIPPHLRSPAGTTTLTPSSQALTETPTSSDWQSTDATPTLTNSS
Sequence of Mitogen-activated protein kinase 11 (Q15759 whole entry): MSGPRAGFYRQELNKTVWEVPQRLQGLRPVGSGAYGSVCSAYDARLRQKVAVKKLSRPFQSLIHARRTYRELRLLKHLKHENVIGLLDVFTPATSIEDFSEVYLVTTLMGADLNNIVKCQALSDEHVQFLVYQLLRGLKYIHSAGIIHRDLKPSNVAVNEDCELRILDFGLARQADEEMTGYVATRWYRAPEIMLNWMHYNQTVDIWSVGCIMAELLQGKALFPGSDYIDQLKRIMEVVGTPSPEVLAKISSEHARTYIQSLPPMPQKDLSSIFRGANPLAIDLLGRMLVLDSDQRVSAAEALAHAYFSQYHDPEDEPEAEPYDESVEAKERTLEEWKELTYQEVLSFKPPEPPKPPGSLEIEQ
Sequence of Aurora kinase A (O14965 whole entry): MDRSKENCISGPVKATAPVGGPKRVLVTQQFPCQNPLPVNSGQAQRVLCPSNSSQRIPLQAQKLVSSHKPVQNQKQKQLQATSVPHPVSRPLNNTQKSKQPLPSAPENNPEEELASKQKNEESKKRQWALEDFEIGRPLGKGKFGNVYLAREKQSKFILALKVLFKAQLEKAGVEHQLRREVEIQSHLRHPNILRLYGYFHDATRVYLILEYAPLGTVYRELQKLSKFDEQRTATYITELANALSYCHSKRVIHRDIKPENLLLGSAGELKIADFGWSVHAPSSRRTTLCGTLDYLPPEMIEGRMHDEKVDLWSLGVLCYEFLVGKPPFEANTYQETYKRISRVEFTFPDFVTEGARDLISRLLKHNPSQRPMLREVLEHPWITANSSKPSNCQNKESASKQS
Sequence of RAC-alpha serine/threonine-protein kinase (P31749 whole entry): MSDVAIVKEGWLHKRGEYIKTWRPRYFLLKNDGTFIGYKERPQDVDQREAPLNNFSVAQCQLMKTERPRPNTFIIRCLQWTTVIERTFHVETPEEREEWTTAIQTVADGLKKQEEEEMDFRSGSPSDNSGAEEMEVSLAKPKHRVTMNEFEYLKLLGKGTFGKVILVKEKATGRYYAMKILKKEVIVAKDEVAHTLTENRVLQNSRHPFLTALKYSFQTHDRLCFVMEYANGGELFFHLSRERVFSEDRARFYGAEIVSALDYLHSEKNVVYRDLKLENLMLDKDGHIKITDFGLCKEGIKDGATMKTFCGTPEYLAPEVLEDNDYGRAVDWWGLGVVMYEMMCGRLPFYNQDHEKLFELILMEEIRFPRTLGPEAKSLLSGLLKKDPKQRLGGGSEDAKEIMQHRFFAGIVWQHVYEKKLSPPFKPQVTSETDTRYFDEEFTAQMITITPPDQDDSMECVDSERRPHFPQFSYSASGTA
Sequence of Cyclin-dependent kinase 7/ cyclin H (P51946 whole entry): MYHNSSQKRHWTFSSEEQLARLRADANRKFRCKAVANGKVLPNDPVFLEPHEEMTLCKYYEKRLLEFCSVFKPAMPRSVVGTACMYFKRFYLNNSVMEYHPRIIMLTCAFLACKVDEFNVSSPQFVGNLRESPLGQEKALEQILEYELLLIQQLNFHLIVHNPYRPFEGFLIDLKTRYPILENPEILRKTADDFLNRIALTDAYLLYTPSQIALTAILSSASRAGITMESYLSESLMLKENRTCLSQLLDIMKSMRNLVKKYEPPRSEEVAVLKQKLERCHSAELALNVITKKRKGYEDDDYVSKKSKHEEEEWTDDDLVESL
Sequence of Cyclin-dependent kinase 7/ cyclin H (P50613 whole entry): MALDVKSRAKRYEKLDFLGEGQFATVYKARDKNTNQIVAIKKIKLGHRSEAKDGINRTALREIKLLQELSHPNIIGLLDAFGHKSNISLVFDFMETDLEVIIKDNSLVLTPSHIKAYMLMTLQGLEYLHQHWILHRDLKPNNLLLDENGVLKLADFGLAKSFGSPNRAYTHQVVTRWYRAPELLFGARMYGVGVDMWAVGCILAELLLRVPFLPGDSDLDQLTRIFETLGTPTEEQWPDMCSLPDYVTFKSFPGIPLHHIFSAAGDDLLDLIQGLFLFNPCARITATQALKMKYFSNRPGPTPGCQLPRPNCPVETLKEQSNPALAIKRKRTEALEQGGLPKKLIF
Sequence of CDK9/cyclin T1 (O60563 whole entry): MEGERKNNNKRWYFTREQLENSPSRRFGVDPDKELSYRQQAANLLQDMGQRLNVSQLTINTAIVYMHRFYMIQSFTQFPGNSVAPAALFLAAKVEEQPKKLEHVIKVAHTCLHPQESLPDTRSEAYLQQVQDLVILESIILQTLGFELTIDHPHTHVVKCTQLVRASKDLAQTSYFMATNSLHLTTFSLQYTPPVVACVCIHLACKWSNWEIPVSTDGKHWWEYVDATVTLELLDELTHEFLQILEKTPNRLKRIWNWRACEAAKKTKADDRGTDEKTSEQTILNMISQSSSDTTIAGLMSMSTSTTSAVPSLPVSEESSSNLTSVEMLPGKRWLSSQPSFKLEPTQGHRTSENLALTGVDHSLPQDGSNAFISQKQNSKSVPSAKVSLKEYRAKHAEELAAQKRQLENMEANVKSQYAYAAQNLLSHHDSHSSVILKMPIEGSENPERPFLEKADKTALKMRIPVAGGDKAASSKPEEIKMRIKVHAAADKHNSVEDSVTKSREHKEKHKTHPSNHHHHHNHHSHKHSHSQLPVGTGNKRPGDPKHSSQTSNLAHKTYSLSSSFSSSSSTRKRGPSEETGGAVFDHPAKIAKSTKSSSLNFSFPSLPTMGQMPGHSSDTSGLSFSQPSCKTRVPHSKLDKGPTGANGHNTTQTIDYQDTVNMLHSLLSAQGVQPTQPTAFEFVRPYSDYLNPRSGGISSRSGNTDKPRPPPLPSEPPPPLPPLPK
Sequence of CDK9/cyclin T1 (P50750 whole entry): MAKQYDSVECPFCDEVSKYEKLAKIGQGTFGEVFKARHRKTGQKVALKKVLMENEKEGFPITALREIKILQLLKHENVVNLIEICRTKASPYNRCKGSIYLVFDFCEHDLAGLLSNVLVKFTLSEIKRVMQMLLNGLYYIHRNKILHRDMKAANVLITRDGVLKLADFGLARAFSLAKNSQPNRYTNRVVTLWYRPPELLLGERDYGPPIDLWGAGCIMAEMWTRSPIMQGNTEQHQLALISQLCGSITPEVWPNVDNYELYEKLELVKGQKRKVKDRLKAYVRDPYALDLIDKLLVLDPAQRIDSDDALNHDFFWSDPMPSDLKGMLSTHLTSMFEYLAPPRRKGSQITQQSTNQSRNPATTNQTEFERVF
Sequence of Cyclin-dependent kinase 1/cyclin B1 (P06493 whole entry): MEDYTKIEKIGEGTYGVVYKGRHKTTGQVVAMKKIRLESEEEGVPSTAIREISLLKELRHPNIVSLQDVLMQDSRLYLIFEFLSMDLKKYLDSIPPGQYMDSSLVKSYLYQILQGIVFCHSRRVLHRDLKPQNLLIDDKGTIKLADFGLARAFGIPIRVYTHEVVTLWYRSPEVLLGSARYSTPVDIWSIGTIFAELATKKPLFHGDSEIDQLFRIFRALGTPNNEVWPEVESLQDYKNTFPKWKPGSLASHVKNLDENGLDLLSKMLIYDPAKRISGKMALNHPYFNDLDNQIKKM
Sequence of Cyclin-dependent kinase 1/cyclin B1 (P14635 whole entry, further chain): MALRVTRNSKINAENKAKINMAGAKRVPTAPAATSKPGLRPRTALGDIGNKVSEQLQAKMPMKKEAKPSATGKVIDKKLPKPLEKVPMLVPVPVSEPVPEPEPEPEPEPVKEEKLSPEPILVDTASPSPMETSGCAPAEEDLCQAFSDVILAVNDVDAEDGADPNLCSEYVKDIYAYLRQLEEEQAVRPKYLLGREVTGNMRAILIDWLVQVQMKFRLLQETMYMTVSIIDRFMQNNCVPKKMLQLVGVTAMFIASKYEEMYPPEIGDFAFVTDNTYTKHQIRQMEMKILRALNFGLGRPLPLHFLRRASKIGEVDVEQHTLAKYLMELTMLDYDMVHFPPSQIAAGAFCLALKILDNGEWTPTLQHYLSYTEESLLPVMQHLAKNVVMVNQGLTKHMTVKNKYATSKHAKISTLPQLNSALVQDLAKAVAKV

Cc1nc(N)sc1-c1ccnc(Nc2ccc(O)cc2)n1
IC50 [1]: 25 µM

Cc1nc(C)c(-c2ccnc(Nc3ccc(O)cc3)n2)s1
IC50 [1]: 5 µM

CNc1nc(C)c(-c2ccnc(Nc3ccc(O)cc3)n2)s1
IC50 [1]: 10 µM

NC(=O)c1sc2c([N+](=O)[O-])cc(SC(F)(F)F)cc2[n+]1[O-] [CYCLAPOLIN 1]
Activity [2]: 80% | IC50 (HT-29): 2.8 µM | Activity (S2 [3]): inactive | IC50 [4]: > 100 µM | Activity (S2 [5]): inactive | Activity (S2 [6]): Active | Activity (S2 [7]): Active | Activity (HeLa [8]): Active | IC50 [9]: > 100 µM | IC50 (A549): 14 µM | IC50 (Aurora kinase A): > 100 µM | Activity (HeLa [10]): Active | IC50 [11]: > 100 µM | inhibition (Drosophila melanogaster): inactive | Activity (S2 [12]): Active | inhibition (S2 [13]): Active | IC50 [14]: > 100 µM | IC50 [15]: > 100 µM | inhibition [16]: inactive | Activity (HeLa [17]): Active | IC50 [18]: > 100 µM | IC50 [19]: > 100 µM | IC50 [20]: > 100 µM | IC50 [21]: > 100 µM | Activity (S2 [22]): Active | Activity (S2 [23]): Active | IC50 (HeLa [24]): 14 µM | IC50 [25]: > 100 µM | IC50 [26]: > 100 µM | IC50 [27]: > 100 µM | inhibition (S2 [28]): inactive | IC50 (CDK9/cyclin T1): > 100 µM | IC50 [29]: > 100 µM | Activity (S2 [30]): Active | IC50 [31]: > 100 µM | IC50 [32]: > 100 µM

NC(=O)c1sc2c([N+](=O)[O-])cc(C(F)(F)F)cc2[n+]1[O-] [CYCLAPOLIN 9]
residual activity [33]: 96% | IC50 (HT-29): 7.7 µM | IC50 [4]: > 100 µM | residual activity [34]: 115% | residual activity [35]: 83% | residual activity [36]: 88% | IC50 [9]: > 100 µM | IC50 (A549): 24.8 µM | IC50 (Aurora kinase A): > 100 µM | IC50 [11]: > 100 µM | residual activity [37]: 108% | IC50 [14]: > 100 µM | IC50 [15]: > 100 µM | residual activity [38]: 97% | residual activity [39]: 94% | residual activity [40]: 108% | IC50 [18]: > 100 µM | IC50 [19]: > 100 µM | residual activity [41]: 88% | residual activity [42]: 117% | residual activity [43]: 111% | residual activity [44]: 82% | IC50 [20]: > 100 µM | residual activity [45]: 107% | IC50 [21]: > 100 µM | residual activity [46]: 98% | residual activity [47]: 96% | IC50 (HeLa [24]): 6.6 µM | IC50 [25]: > 100 µM | residual activity [48]: 120% | IC50 [26]: > 100 µM | residual activity [49]: 106% | residual activity [50]: 108% | residual activity [51]: 106% | inhibition [52]: < 50% | IC50 [27]: > 100 µM | residual activity [53]: 45% | residual activity [54]: 105% | IC50 (CDK9/cyclin T1): > 100 µM | IC50 [29]: > 100 µM | IC50 [31]: > 100 µM | IC50 [32]: > 100 µM

NNC(=O)c1sc2c([N+](=O)[O-])cc(C(F)(F)F)cc2[n+]1[O-] [CYCLAPOLIN 10]
IC50 (HT-29): 50.5 µM | IC50 (A549): 72.1 µM | IC50 (HeLa [24]): 53.6 µM
